Active and inactive are the calls of the source. No cut-off for these calls is given here.
Key:
[1] = target: T1, C-X-C chemokine receptor type 4 (Homo sapiens, UniProt P61073); assay: Antagonist activity at CXCR4 in human CCRF-CEM cells assessed as inhibition of CXCL12-mediated calcium flux incubated for 25 mins followed by CXCL12 stimulation measured for 90 secs; assay type: functional, cell-based
[2] = target: T2, Muscarinic acetylcholine receptor M3 (Homo sapiens, UniProt P20309); assay: Antagonist activity at mAChR M3 in human CCRF-CEM cells assessed as inhibition of acetylcholine-mediated calcium flux incubated for 25 mins followed by acetylcholine stimulation measured for 90 secs; assay type: functional, cell-based
Target sequence in this assay (P20309 whole entry): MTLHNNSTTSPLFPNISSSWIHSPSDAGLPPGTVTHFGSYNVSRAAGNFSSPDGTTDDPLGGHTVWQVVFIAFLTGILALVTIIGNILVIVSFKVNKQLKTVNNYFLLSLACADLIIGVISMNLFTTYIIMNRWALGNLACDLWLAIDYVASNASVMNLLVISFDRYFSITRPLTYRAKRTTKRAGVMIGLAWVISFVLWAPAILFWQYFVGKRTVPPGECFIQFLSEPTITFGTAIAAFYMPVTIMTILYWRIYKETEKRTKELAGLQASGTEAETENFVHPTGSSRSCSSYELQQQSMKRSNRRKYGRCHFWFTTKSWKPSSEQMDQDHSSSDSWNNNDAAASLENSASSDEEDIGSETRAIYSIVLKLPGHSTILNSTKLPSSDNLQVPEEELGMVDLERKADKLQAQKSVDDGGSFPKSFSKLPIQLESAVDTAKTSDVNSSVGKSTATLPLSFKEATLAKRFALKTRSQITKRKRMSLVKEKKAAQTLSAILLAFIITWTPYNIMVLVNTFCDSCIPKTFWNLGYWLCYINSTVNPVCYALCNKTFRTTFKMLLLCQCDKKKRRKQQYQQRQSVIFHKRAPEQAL

[3] = Permeability of the compound in pH 7.4 buffer after 4 hrs by PAMPA; assay type: ADME; conditions: read-out: permeability
Outline: (§1)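 Parallel artificial membrane permeability assay (PAMPA) for passive transcellular permeability, run at pH 7.4 and at pH 5.5, with permeability reported in nm/s.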

[4] = Permeability of the compound in pH 5.5 buffer after 4 hrs by PAMPA; assay type: ADME; conditions: for Papp at 4 h: PAMPA, pH 5.5, read-out: permeability; outline: as §1
Cytochrome P450 2D6 = Cytochrome P450 2D6 (Homo sapiens, UniProt P10635); assay: Inhibition of recombinant human CYP2D6 expressed in insect microsomes using AMMC as substrate preincubated for 30 mins followed by NADPH addition measured after 45 mins by fluorescence assay; assay type: ADME
[5] = Metabolic stability in mouse liver microsomes assessed as parent compound remaining; assay type: ADME, microsome
[6] = Metabolic stability in rat liver microsomes assessed as parent compound remaining; assay type: ADME, microsome
[7] = Metabolic stability in human liver microsomes assessed as parent compound remaining; assay type: ADME, microsome
Cytochrome P450 3A4 = Cytochrome P450 3A4 (Homo sapiens, UniProt P08684); assay: Inhibition of CYP3A4 (unknown origin) using BFC as substrate; assay type: ADME
[8] = target: T1, C-X-C chemokine receptor type 4; assay: Agonist activity at CXCR4 in human CCRF-CEM cells assessed as increase in calcium flux incubated for 90 secs; assay type: functional, cell-based
[9] = target: T2, Muscarinic acetylcholine receptor M3; assay: Agonist activity at mAChR M3 in human CCRF-CEM cells assessed as increase in calcium flux incubated for 90 secs; assay type: functional, cell-based
Target sequence in this assay (P20309 whole entry, looked up): as the sequence (P20309 whole entry) above

Cytochrome P450 2C8 = target: T3, Cytochrome P450 2C8 (Homo sapiens, UniProt P10632); assay: Inhibition of CYP2C8 (unknown origin); assay type: ADME; conditions: human
T3 sequence (P10632 whole entry): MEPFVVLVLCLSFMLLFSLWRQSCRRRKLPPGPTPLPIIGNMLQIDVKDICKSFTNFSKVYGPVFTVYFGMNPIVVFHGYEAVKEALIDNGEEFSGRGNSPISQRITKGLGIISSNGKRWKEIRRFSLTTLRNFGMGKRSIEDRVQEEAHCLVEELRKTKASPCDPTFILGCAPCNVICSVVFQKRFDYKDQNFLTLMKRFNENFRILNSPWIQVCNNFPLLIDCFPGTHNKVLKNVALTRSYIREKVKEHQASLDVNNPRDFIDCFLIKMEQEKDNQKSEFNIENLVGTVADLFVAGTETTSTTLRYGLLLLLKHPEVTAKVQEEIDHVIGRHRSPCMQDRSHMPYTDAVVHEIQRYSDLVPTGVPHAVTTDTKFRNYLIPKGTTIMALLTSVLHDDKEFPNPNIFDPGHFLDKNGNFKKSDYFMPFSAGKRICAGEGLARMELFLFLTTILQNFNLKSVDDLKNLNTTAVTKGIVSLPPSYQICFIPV

Cytochrome P450 2C19 = Cytochrome P450 2C19 (Homo sapiens, UniProt P33261); assay: Inhibition of CYP2C19 (unknown origin); assay type: ADME; conditions: human
Cytochrome P450 1A2 = target: T4, Cytochrome P450 1A2 (Homo sapiens, UniProt P05177); assay: Inhibition of CYP1A2 (unknown origin); assay type: ADME
T4 sequence (P05177 whole entry): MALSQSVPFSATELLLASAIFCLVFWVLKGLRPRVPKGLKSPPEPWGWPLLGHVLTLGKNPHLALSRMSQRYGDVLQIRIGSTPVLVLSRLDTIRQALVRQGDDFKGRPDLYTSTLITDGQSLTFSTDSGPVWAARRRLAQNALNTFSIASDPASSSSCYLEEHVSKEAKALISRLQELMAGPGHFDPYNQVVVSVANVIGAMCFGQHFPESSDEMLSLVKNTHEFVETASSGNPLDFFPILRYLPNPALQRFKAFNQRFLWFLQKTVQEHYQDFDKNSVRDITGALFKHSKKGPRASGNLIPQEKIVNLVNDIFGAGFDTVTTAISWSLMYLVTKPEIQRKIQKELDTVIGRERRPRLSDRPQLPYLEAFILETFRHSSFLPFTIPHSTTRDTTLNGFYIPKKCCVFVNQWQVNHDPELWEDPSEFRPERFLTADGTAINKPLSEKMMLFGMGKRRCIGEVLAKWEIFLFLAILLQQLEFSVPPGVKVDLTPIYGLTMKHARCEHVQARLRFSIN

Cytochrome P450 2C9 = Cytochrome P450 2C9 (Homo sapiens, UniProt P11712); assay: Inhibition of CYP2C9 (unknown origin); assay type: ADME
Cytochrome P450 2B6 = target: T5, Cytochrome P450 2B6 (Homo sapiens, UniProt P20813); assay: Inhibition of CYP2B6 (unknown origin); assay type: ADME
T5 sequence (P20813 whole entry): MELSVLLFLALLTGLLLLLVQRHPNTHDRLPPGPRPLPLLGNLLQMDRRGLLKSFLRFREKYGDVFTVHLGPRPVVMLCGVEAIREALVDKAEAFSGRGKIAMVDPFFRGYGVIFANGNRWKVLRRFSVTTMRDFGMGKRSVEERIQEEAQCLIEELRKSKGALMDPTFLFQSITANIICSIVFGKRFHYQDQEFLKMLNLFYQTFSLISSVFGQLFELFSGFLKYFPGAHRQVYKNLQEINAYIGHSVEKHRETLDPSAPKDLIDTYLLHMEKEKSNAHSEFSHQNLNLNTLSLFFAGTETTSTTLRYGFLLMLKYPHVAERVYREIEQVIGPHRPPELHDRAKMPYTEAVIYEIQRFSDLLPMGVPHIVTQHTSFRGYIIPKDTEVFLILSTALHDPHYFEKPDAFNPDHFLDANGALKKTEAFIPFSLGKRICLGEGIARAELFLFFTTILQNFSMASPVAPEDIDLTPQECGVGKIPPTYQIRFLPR

Cytochrome P450 2A6 = target: T6, Cytochrome P450 2A6 (Homo sapiens, UniProt P11509); assay: Inhibition of CYP2A6 (unknown origin); assay type: ADME
T6 sequence (P11509 whole entry): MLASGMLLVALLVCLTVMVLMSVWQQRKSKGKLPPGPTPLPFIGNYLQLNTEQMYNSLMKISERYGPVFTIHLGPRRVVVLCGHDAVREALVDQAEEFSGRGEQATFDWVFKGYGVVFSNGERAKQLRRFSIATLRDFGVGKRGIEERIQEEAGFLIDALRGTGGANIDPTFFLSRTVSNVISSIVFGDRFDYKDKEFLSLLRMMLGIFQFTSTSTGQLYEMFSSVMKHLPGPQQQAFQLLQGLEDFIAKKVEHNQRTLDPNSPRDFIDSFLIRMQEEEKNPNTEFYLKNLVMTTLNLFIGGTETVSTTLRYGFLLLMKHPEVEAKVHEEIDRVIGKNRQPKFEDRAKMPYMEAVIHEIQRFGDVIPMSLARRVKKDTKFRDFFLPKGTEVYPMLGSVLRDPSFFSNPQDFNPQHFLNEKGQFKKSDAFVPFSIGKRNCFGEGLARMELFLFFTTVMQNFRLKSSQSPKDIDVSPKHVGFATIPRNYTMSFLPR

Cytochrome P450 2D6, sequence (P10635 whole entry): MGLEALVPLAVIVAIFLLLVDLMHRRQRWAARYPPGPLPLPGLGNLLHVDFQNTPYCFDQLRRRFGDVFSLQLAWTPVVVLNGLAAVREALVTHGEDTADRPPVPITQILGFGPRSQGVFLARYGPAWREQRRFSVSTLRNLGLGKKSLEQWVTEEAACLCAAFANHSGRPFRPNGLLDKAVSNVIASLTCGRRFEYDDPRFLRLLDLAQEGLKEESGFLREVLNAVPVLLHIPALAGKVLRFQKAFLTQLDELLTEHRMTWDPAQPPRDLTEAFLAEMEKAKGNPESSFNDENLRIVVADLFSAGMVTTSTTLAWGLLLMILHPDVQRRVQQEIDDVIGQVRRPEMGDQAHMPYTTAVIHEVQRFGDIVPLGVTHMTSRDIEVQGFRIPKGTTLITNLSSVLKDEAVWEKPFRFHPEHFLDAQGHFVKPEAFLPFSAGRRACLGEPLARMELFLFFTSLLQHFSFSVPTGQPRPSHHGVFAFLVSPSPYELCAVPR
T1 sequence (P61073 whole entry): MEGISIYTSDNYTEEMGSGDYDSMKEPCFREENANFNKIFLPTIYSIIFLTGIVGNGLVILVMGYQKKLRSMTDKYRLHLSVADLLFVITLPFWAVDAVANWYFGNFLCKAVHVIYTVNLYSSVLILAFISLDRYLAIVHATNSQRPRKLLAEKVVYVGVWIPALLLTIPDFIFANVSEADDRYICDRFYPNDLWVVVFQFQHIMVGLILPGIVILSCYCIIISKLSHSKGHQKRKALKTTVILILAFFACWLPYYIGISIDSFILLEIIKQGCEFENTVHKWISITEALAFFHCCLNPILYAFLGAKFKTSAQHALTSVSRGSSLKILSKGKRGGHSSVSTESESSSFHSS
Cytochrome P450 3A4, sequence (P08684 whole entry): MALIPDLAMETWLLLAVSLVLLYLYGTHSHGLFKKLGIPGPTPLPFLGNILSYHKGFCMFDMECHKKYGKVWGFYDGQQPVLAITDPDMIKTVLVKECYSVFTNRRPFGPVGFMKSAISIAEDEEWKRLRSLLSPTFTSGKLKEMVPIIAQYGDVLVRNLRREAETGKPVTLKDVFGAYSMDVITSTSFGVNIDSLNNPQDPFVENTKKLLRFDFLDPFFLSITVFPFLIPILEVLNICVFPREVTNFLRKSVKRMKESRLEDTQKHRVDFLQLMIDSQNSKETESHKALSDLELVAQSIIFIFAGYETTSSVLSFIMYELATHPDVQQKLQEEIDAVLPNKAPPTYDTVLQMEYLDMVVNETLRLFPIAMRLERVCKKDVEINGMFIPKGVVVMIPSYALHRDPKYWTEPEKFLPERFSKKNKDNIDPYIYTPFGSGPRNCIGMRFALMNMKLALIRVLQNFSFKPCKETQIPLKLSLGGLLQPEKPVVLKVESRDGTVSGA
Cytochrome P450 2C9, sequence (P11712 whole entry): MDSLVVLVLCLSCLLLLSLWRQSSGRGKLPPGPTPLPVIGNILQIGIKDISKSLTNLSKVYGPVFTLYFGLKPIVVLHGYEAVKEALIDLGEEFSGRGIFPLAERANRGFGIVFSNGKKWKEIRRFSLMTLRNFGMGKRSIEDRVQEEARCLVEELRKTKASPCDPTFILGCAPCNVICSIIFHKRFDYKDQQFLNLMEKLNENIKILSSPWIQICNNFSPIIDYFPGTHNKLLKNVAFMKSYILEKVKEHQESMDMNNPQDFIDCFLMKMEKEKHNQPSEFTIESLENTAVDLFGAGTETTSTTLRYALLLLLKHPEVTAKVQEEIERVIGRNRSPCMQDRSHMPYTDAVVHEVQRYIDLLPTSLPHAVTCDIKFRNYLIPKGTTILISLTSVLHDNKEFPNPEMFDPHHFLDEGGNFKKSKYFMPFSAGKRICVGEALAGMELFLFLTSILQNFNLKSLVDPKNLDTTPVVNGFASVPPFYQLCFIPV
Cytochrome P450 2C19, sequence (P33261 whole entry): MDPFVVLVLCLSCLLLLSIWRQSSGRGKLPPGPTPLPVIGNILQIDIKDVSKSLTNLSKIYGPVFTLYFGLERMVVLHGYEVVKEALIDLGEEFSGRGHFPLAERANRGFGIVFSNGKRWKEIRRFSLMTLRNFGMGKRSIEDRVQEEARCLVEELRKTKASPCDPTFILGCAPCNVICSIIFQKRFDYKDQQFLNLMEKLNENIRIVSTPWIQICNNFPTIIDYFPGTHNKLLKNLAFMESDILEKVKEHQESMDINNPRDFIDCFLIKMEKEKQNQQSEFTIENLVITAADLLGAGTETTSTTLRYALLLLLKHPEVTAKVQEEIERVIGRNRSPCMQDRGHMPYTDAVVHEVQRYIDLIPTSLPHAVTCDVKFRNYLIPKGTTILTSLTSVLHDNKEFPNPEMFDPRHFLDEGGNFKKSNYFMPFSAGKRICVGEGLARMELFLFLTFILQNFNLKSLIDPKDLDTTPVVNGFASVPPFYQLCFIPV

NC(=O)NC/C=C\CN(C[C@H]1Cc2ccccc2CN1)[C@H]1CCCc2cccnc21
IC50 [1]: 210 nM
IC50 [2]: > 16000 nM
Papp at 4 h [3]: 11 ×10⁻⁶ cm/s
Papp at 4 h [4]: 1.3 ×10⁻⁶ cm/s
IC50 (Cytochrome P450 2D6): 470 nM
Stability [5]: 2%
Stability [6]: 2%
Stability [7]: 73%

NCC1CC1CN(C[C@H]1Cc2ccccc2CN1)[C@H]1CCCc2cccnc21 (single isomer, unassigned; diastereomer 2)
IC50 [1]: 13 nM
IC50 [2]: 13000 nM
permeability ([4]; pampa, pH 5.5, 4 h, 4 h): 8.8 ×10⁻⁶ cm/s
IC50 (Cytochrome P450 2D6): 270 nM
Stability [5]: 4%

C/C(CN(C[C@H]1Cc2ccccc2CN1)[C@H]1CCCc2cccnc21)=C(\F)CN
IC50 [2]: 9600 nM
Papp at 4 h [3]: 55 ×10⁻⁶ cm/s
Papp at 4 h [4]: 28 ×10⁻⁶ cm/s
IC50 (Cytochrome P450 2D6): 190 nM
IC50 (Cytochrome P450 3A4): 13000 nM
Stability [5]: 1%
Stability [6]: 6%
Stability [7]: 51%

N[C@H]1CC[C@H](CN(C[C@H]2Cc3ccccc3CN2)[C@H]2CCCc3cccnc32)CC1
IC50 [1]: 280 nM
IC50 [2]: > 33000 nM
Papp at 4 h [3]: 1.2 ×10⁻⁶ cm/s
IC50 (Cytochrome P450 2D6): 760 nM
IC50 (Cytochrome P450 3A4): 10000 nM
Stability [5]: 44%
Stability [6]: 51%
Stability [7]: 39%

NCC1=C(CN(C[C@H]2Cc3ccccc3CN2)[C@H]2CCCc3cccnc32)CCCC1
IC50 [1]: 230 nM
IC50 [2]: 23000 nM
Papp at 4 h [4]: 17 ×10⁻⁶ cm/s
IC50 (Cytochrome P450 2D6): 180 nM
Stability [5]: 2%
Stability [6]: 1%
Stability [7]: 65%

FC1(F)CCC(NC/C=C\CN(C[C@H]2Cc3ccccc3CN2)[C@H]2CCCc3cccnc32)CC1
IC50 [2]: 11000 nM
Activity [8]: Active
Activity [9]: Active
Papp at 4 h [3]: 1.3 ×10⁻⁶ cm/s
IC50 (Cytochrome P450 2D6): 540 nM
Stability [5]: 3%
Stability [6]: 1%
Stability [7]: 44%

C/C(=C/CN)CN(C[C@H]1Cc2ccccc2CN1)[C@H]1CCCc2cccnc21
IC50 [2]: 1100 nM
Papp at 4 h [3]: 25 ×10⁻⁶ cm/s
Papp at 4 h [4]: 8.3 ×10⁻⁶ cm/s
IC50 (Cytochrome P450 2D6): 88 nM
IC50 (Cytochrome P450 3A4): > 20000 nM
Stability [5]: 2%
Stability [6]: 2%
Stability [7]: 96%

NC/C=C/CN(C[C@H]1Cc2ccccc2CN1)[C@H]1CCCc2cccnc21
IC50 [2]: > 16000 nM
Papp at 4 h [3]: 83 ×10⁻⁶ cm/s
Papp at 4 h [4]: 26 ×10⁻⁶ cm/s
inhibition (INH) (Cytochrome P450 2C8): Not Active
inhibition (INH) (Cytochrome P450 2C19): Not Active
Stability [5]: 11%
Stability [6]: 34%
Stability [7]: 100%
inhibition (INH) (Cytochrome P450 1A2): Not Active
inhibition (INH) (Cytochrome P450 2C9): Not Active
inhibition (INH) (Cytochrome P450 2B6): Not Active
inhibition (INH) (Cytochrome P450 2A6): Not Active

N[C@H]1CC[C@@H](N(C[C@H]2Cc3ccccc3CN2)[C@H]2CCCc3cccnc32)CC1
IC50 [1]: 1800 nM
IC50 [2]: > 33000 nM
Papp at 4 h [4]: 1 ×10⁻⁶ cm/s
IC50 (Cytochrome P450 2D6): 81 nM
IC50 (Cytochrome P450 3A4): > 20000 nM
Stability [5]: 56%
Stability [6]: 24%
Stability [7]: 86%

Source: ChEMBL document CHEMBL4138298, “Synthesis of Novel Tetrahydroisoquinoline CXCR4 Antagonists with Rigidified Side-Chains” (ACS Med Chem Lett, 2018)
